DENV2 CPE – protects cells from dengue virus 2 cytopathic effect; DENV2-infected cells, cytopathic effect rescue, plate reader; CPE inhibition, % at 9.99 µM; 350,000 compounds, 1.7% hits; AID 651640; in the data active = CPE inhibition above about 20%, passing the limit was not always enough; tested in BHK-21 cells;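 note: 0% = median of neutral control wells and 100% = median of positive control wells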
E-selectin induc – E-selectin induction on HUVECs; activation, % at 7.58 µM; HUVEC E-selectin immunofluorescence imaging; normalized: neutral wells 0, TNF-alpha wells 100; 260,000 compounds, 0.37% hits; P16581;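 active = mean E-selectin-positive cell signal at least 10% of the positive control, reached in at least 60% of replicates, without over 20% cell loss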
Target sequence (P16581 whole entry, looked up): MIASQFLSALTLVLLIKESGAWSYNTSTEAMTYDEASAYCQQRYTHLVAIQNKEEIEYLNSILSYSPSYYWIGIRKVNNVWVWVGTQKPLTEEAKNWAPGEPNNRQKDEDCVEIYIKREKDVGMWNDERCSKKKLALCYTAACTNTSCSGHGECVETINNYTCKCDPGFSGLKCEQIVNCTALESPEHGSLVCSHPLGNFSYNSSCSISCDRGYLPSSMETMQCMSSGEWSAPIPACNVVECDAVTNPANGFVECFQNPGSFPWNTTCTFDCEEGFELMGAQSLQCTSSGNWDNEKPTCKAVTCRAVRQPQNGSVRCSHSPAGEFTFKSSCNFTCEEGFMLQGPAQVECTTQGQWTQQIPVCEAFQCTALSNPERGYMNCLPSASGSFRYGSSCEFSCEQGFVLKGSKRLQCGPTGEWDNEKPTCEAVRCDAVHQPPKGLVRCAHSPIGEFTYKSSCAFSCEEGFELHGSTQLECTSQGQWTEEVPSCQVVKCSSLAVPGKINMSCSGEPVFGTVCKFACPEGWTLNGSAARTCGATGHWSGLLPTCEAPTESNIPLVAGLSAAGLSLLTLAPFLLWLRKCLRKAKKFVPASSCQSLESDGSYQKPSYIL
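Material: HUVEC primary endothelial cells; Amount: 3,000 cells per well; Dosing: single concentration; Medium: EGM-2 growth medium on 0.1% gelatin-coated wells; Read-out basis: percent E-selectin-positive cells; Signal: immunofluorescence imaging; Control set: TNF-alpha, DMSO.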
SIRT5 inh – sirtuin-5 (human) deacylase inhibition | Purified SirT5, succinyl-peptide AMC, trypsin-coupled fluorescence | inhibition, % at 15 µM | 330,000 compounds, 1.1% hits | AID 652115; in the data active = inhibition above about 15%
* hit, by the source's call; ? = inconclusive; nt = no result shown. Shown are actives, neighbours in structure and some others; about 2.9% of the full set was active somewhere.

SMILES	DENV2 CPE	E-selectin induc	SIRT5 inh
CSCC[C@H](NC(=O)Nc1ccc(C)cc1)C(=O)O	nt	nt	-0.5
CN(CC(=O)Nc1ccc(Cl)cc1)S(=O)(=O)c1ccc2c(c1)n(C)c(=O)c(=O)n2C	3.7	nt	-0.7
COc1ccc(C2Nc3ccccc3C(=O)N2c2ccc(C)cc2)cc1Cn1nc(C)c([N+](=O)[O-])c1C (stereo not drawn)	-2.5	nt	-5.0
C[C@@H]1CN([C@@H](C)CO)C(=O)c2cccc(NC(=O)c3nc4ccccc4s3)c2O[C@@H]1CN(C)S(=O)(=O)c1ccc(Cl)cc1	9.4	-0.4	11.8
Cc1cc(C)c(S(=O)(=O)NCCn2c(C)cc3ccccc32)c(C)c1	-4.8	100.7*	-3.6
Cc1ccc(S(=O)(=O)N(C)C[C@@H]2OCCCC[C@H](C)Oc3ccc(NS(=O)(=O)c4ccc(Cl)cc4)cc3C(=O)N([C@@H](C)CO)C[C@@H]2C)cc1	-0.1	0.3	21.5*
CC(C)C#Cc1ccc([C@H]2[C@@H](CO)N3CCCCN(CC4CC4)C[C@H]23)cc1	-0.2	-0.5	-3.5
COc1ccc(NC(=O)CSc2nnc(Cn3c(=O)sc4ccccc43)n2C)cc1OC	-4.6	0.0	nt
O=C(CC(O)(c1ccccc1)C(F)(F)C(F)F)c1cccs1 (stereo not drawn)	nt	nt	-0.7
C[C@H]1CN([C@@H](C)CO)C(=O)c2cc(NC(=O)NC3CCCCC3)ccc2O[C@@H]1CN(C)S(=O)(=O)c1ccc(Cl)cc1	3.1	449.2*	1.5
O=C(NCCc1c[nH]c2ccccc12)/C(=C\c1cccnc1)NC(=O)c1ccco1	2.4	-2.5	2.5
C[C@H]1CN([C@@H](C)CO)C(=O)CCCn2nncc2CO[C@@H]1CN(C)C(=O)Nc1ccc(N2CCCCC2)cc1	12.1	-0.2	-2.5
C/C=C/c1ccc2c(c1)O[C@H](CN(C)Cc1cccc(F)c1)[C@H](C)CN([C@@H](C)CO)S2(=O)=O	8.6	-0.6	19.1*
CNC[C@H]1Oc2cc(C#CCC3CCCC3)ccc2S(=O)(=O)N([C@H](C)CO)C[C@H]1C	4.6	0.3	2.3
CCn1nc(C)c(NC(=O)c2ccc(Cl)cc2)c1C	-2.2	-1.2	-1.6
O=C(Cn1cccn1)N1CCCC(Nc2ccc(F)c(F)c2)C1 (stereo not drawn)	27.0*	-1.5	6.6
C[C@H]1CCCCO[C@H](CN(C)CC2CCCCC2)[C@@H](C)CN([C@@H](C)CO)C(=O)c2cc(NC(=O)CCC(F)(F)F)ccc2O1	0.4	-0.3	nt
CC(C)C#Cc1ccc([C@@H]2[C@H]3CN(CC4CC4)CCCCN3[C@H]2CO)cc1	26.1*	-0.3	-0.8
COc1ccc(C(C#N)N2CCC(c3ccccc3)=N2)cc1OC (stereo not drawn)	5.4	0.0	-0.4
Oc1ccc(-c2c(-c3ccsc3)sc3ccccc23)cc1	?	-0.3	nt
Cc1oc2cc3oc(=O)c(CCC(=O)NCCCn4ccnc4)c(C)c3cc2c1C	20.9*	nt	-1.0
COc1ccc(C#Cc2ccc3c(c2)O[C@H](CN(C)C(=O)Nc2cccc(OC)c2)[C@H](C)CN([C@H](C)CO)S3(=O)=O)cc1	-6.7	0.1	-3.1
C[C@@H]1CN([C@H](C)CO)S(=O)(=O)c2ccc(C#CC3(O)CCCC3)cc2O[C@H]1CN(C)C(=O)c1cccnc1	0.5	nt	26.8*
Cc1ccc(S(=O)(=O)Nc2ccc3c(c2)C(=O)N([C@H](C)CO)C[C@H](C)[C@@H](CN(C)C(=O)Nc2ccc(C(F)(F)F)cc2)OCCCC[C@H](C)O3)cc1	-0.5	0.1	16.0*
CC(C)NC(=O)N(C)C[C@H]1OCCCC[C@@H](C)Oc2ccc(NS(=O)(=O)c3cccs3)cc2C(=O)N([C@@H](C)CO)C[C@H]1C	?	nt	-0.9
COc1ccc(OC)c(S(=O)(=O)NCCc2ccccc2)c1	4.8	nt	15.3*
C[C@@H]1CN([C@H](C)CO)S(=O)(=O)c2ccc(C#Cc3ccc(F)cc3)cc2O[C@@H]1CN(C)C(=O)NC1CCCC1	-20.0	0.1	2.0
COc1cccc(CNC(=O)C[C@H]2CC[C@H]3[C@@H](COc4ccc(NC(C)=O)cc4C(=O)N3C)O2)c1	28.1*	-0.1	1.2
COc1cccc(NC(=O)C[C@H]2CC[C@@H]3[C@@H](COc4ccc(NC(=O)C5CCCCC5)cc4C(=O)N3C)O2)c1	32.9*	-0.1	0.8

Screening data (PubChem)
